Source: ChEMBL document CHEMBL3407394, “Synthesis and in vitro anticancer activity evaluation of novel bioreversible phosphate inositol derivatives” (Eur J Med Chem, 2015)

Tests used:
A549 [1] = assay: Cytotoxicity against human A549 cells assessed as growth inhibition at 10 ug/ml after 72 hrs by MTT assay; format: functional; details: A549, 72 h, read-out: GI
How it was run: (§1)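 Single-concentration screen in A549, HeLa or MDA-MB-231 cells cultured in DMEM, 10% FBS, 1% penicillin/streptomycin. About 1000 cells/well were preincubated 12 h, and compound diluted in DMEM to the final well concentration (0.5% DMSO) for 72 h at 37 °C, 5% CO2. Readout was MTT 4 h, DMSO-solubilized formazan, OD570, with inhibition relative to DMSO vehicle. Cisplatin in 1% NaCl (pH 7) served as positive control.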

HeLa [2] = assay: Cytotoxicity against human HeLa cells assessed as growth inhibition at 10 ug/ml after 72 hrs by MTT assay; format: functional; details: read-out: GI; how it was run: as §1
MDA-MB-231 [3] = assay: Cytotoxicity against human MDA-MB-231 cells assessed as growth inhibition at 10 ug/ml after 72 hrs by MTT assay; format: functional; details: MDA-MB-231, 72 h, read-out: GI; how it was run: as §1
[4] = Cytotoxicity against human MCF10A cells assessed as growth inhibition at 10 ug/ml after 72 hrs by MTT assay; format: cell-based, MCF-10A; details: read-out: GI
How it was run: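 MCF10A cells in DMEM/F12 plus 5% horse serum, about 1000 per well, were incubated 12 h, then treated at one final well concentration diluted in DMEM (0.5% DMSO) for 72 h, 37 °C, 5% CO2. Viability was by MTT: 4 h in fresh medium, formazan dissolved in DMSO, absorbance at 570 nm, normalized to vehicle controls. Cisplatin in 1% NaCl, pH 7, was the positive control.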

A549 [5] = assay: Cytotoxicity against human A549 cells assessed as growth inhibition after 72 hrs by MTT assay; format: functional, cell-based; details: A549, 72 h
How it was run: (§2)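 A549, HeLa and MDA-MB-231 cells were grown in DMEM with 10% FBS and 1% penicillin/streptomycin. About 1000 cells/well were seeded and left 12 h, then exposed to a dilution series in DMSO (final 0.5% DMSO) for 72 h at 37 °C, 5% CO2. MTT in fresh medium was added for 4 h, formazan dissolved in DMSO, and OD570 read. Viability was normalized to vehicle, and IC50 taken by linear regression of concentration-response curves.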

HeLa [6] = assay: Cytotoxicity against human HeLa cells assessed as growth inhibition after 72 hrs by MTT assay; format: functional, cell-based; how it was run: as §2
MDA-MB-231 [7] = assay: Cytotoxicity against human MDA-MB-231 cells assessed as growth inhibition after 72 hrs by MTT assay; format: functional, cell-based; details: MDA-MB-231, 72 h; how it was run: as §2
[8] = Cytotoxicity against human MCF10A cells assessed as growth inhibition after 72 hrs by MTT assay; format: cell-based; details: MCF-10A
How it was run: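 MCF10A non-cancerous cells were maintained in DMEM/F12 with 5% horse serum. About 1000 cells/well were seeded and attached for 12 h, then dosed over a dilution series (DMSO vehicle, final 0.5%) for 72 h at 37 °C, 5% CO2. MTT in fresh medium ran 4 h, formazan was dissolved in DMSO and OD570 measured. Viability was relative to vehicle-treated cells, and IC50 came from linear regression of concentration-response curves.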

SMILES | inhibition of growth at 10 µg/mL (A549 [1]) | inhibition of growth at 10 µg/mL (HeLa [2]) | inhibition of growth at 10 µg/mL (MDA-MB-231 [3]) | inhibition at 72 h, 10 ug/ml [4] | IC50 (A549 [5]) | IC50 (HeLa [6]) | IC50 (MDA-MB-231 [7]) | IC50 [8]
CC(=O)Oc1ccc(COP(=O)(OCc2ccc(OC(C)=O)cc2)OC2C3OC4OC(C3OCc3ccccc3)C(OCc3ccccc3)C2O4)cc1 (stereo unspecified) | 88.9% | 100% | 95.8% | 20.1% | 6750 nM | 1260 nM | 2770 nM | 45400 nM
CC(=O)Oc1ccc(COP(=O)(OCc2ccc(OC(C)=O)cc2)OC2C3OC4OC(C3OCc3ccccc3)C(O[Si](C)(C)C(C)(C)C)C2O4)cc1 (stereo unspecified) | 100% | 100% | 84.3% | 100% | 9510 nM | 1350 nM | 2350 nM | 38100 nM
CC(=O)Oc1ccc(COP(=O)(OCc2ccc(OC(C)=O)cc2)OC2C(OCc3ccccc3)C3OCOC(C3OCc3ccccc3)C2OCc2ccccc2)cc1 (stereo unspecified) | 75.4% | 98.1% | 12.4% | 48.9% | 8150 nM | 1520 nM | 1580 nM | 18900 nM
CC(=O)Oc1ccc(COP(=O)(OCc2ccc(OC(C)=O)cc2)OC2C(OCc3ccccc3)C3OC(C)OC(C3OCc3ccccc3)C2OCc2ccccc2)cc1 (stereo unspecified) | 96.6% | 100% | 9.5% | 98.1% | 11400 nM | 2790 nM | 2850 nM | 8190 nM
CC(=O)Oc1ccc(COP(=O)(OCc2ccc(OC(C)=O)cc2)O[C@H]2[C@@H]3OC(C)(C)O[C@H]3[C@H](OP(=O)(OCc3ccc(OC(C)=O)cc3)OCc3ccc(OC(C)=O)cc3)[C@H]3OC(C)(C)O[C@H]32)cc1 | 90.1% | 100% | 91.8% | -10.7% | 2340 nM | 620 nM | 830 nM | 25100 nM
CC(=O)Oc1ccc(COP(=O)(OCc2ccc(OC(C)=O)cc2)O[C@@H]2[C@@H](OCc3ccccc3)[C@H](OCc3ccccc3)[C@@H](OCc3ccccc3)[C@H](OCc3ccccc3)[C@@H]2OP(=O)(OCc2ccc(OC(C)=O)cc2)OCc2ccc(OC(C)=O)cc2)cc1 | 14.9% | 15.8% | -17.2% | 42.3% |  |  |  | 
CC(=O)Oc1ccc(COP(=O)(OCc2ccc(OC(C)=O)cc2)OC2C3OC4OC(C3OCc3ccccc3)C(OP(=O)(OCc3ccc(OC(C)=O)cc3)OCc3ccc(OC(C)=O)cc3)C2O4)cc1 (stereo unspecified) | 98.5% | 100% | 99.7% | 38.8% | 1370 nM | 760 nM | 1530 nM | > 50000 nM
CC(=O)Oc1ccc(COP(=O)(OCc2ccc(OC(C)=O)cc2)OC2C3OCOC(C3OCc3ccccc3)C(OCc3ccccc3)C2OP(=O)(OCc2ccc(OC(C)=O)cc2)OCc2ccc(OC(C)=O)cc2)cc1 (stereo unspecified) | 92.1% | 100% | 86.8% | 90.4% | 2010 nM | 620 nM | 430 nM | 850 nM
CC(=O)Oc1ccc(COP(=O)(OCc2ccc(OC(C)=O)cc2)OC2C3OCOC2C(OCc2ccccc2)C(OP(=O)(OCc2ccc(OC(C)=O)cc2)OCc2ccc(OC(C)=O)cc2)C3OCc2ccccc2)cc1 (stereo unspecified) | 43.7% | 100% | 99.4% | 48% | 5550 nM | 950 nM | 2370 nM | 23200 nM
C#CCO[C@@H]1[C@@H](OCc2ccccc2)[C@H](OP(=O)(OCc2ccc(OC(C)=O)cc2)OCc2ccc(OC(C)=O)cc2)[C@H](OCc2ccccc2)[C@H](OP(=O)(OCc2ccc(OC(C)=O)cc2)OCc2ccc(OC(C)=O)cc2)[C@H]1OCc1ccccc1 | 9.9% | 100% | 8.7% | 38.6% |  |  |  | 
CC(=O)Oc1ccc(COP(=O)(OCc2ccc(OC(C)=O)cc2)O[C@H]2[C@H](OCc3ccccc3)[C@@H](OP(=O)(OCc3ccc(OC(C)=O)cc3)OCc3ccc(OC(C)=O)cc3)[C@H](OCc3ccccc3)[C@@H](OP(=O)(OCc3ccc(OC(C)=O)cc3)OCc3ccc(OC(C)=O)cc3)[C@H]2OCc2ccccc2)cc1 | 12.8% | 69.3% | -22.3% | 34.9% |  |  |  | 
CC(=O)Oc1ccc(COP(=O)(OCc2ccc(OC(C)=O)cc2)O[C@H]2[C@H](OCc3ccccc3)[C@@H](OCc3ccccc3)[C@@H](OP(=O)(OCc3ccc(OC(C)=O)cc3)OCc3ccc(OC(C)=O)cc3)[C@@H](OP(=O)(OCc3ccc(OC(C)=O)cc3)OCc3ccc(OC(C)=O)cc3)[C@@H]2OCc2ccccc2)cc1 | -1.2% | -6.2% | -2.1% | 15.6% |  |  |  | 
CC(=O)Oc1ccc(COP(=O)(OCc2ccc(OC(C)=O)cc2)O[C@@H]2[C@@H](OCc3ccccc3)[C@@H](OCc3ccccc3)[C@@H](OP(=O)(OCc3ccc(OC(C)=O)cc3)OCc3ccc(OC(C)=O)cc3)[C@H](OP(=O)(OCc3ccc(OC(C)=O)cc3)OCc3ccc(OC(C)=O)cc3)[C@H]2OCc2ccccc2)cc1 | 7.8% | 80% | 21.3% | 9.2% |  |  |  | 
CC(=O)Oc1ccc(COP(=O)(OCc2ccc(OC(C)=O)cc2)O[C@@H]2[C@H](OCc3ccccc3)[C@H](OCc3ccccc3)[C@@H](OP(=O)(OCc3ccc(OC(C)=O)cc3)OCc3ccc(OC(C)=O)cc3)[C@H](OP(=O)(OCc3ccc(OC(C)=O)cc3)OCc3ccc(OC(C)=O)cc3)[C@H]2OCc2ccccc2)cc1 | 6.4% | 84.5% | 11% | 37.4% |  |  |  | 
CC(=O)Oc1ccc(COP(=O)(OCc2ccc(OC(C)=O)cc2)O[C@H]2[C@H](OP(=O)(OCc3ccc(OC(C)=O)cc3)OCc3ccc(OC(C)=O)cc3)[C@@H](OCc3ccccc3)[C@H](OCc3ccccc3)[C@H](OCc3ccccc3)[C@@H]2OP(=O)(OCc2ccc(OC(C)=O)cc2)OCc2ccc(OC(C)=O)cc2)cc1 | 4.7% | 49.5% | 19.2% | 45.1% |  |  |  | 
CC(=O)Oc1ccc(COP(=O)(OCc2ccc(OC(C)=O)cc2)O[C@@H]2[C@@H](OCc3ccccc3)[C@H](OCc3ccccc3)[C@@H](OP(=O)(OCc3ccc(OC(C)=O)cc3)OCc3ccc(OC(C)=O)cc3)[C@@H](OP(=O)(OCc3ccc(OC(C)=O)cc3)OCc3ccc(OC(C)=O)cc3)[C@H]2OCc2ccccc2)cc1 | 9.1% | -1.2% | -11% | 5.1% |  |  |  | 
